Test results: ChEMBL document CHEMBL2203168, “Amine linked flavonoid dimers as modulators for P-glycoprotein-based multidrug resistance: structure-activity relationship and mechanism of modulation” (J Med Chem, 2012)

Columns and labels:
[1] = system: MDR; assay: Cytotoxicity against human MDA435/LCC6MDR cells expressing MDR after 72 hrs; format: functional, cell-based
Outline: (§1)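 Cells seeded at 1 × 10⁴ per well in supplemented DMEM and given graded doses of dimer for 72 h at 37 °C, 5% CO₂. Survival measured and IC50 derived. N = 1–3 independent experiments, mean ± SEM.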

[2] = Cytotoxicity against human LCC-6 cells after 72 hrs; format: functional, cell-based; details: LCC-6, 72 h; outline: as §1
[3] = organism: Homo sapiens; assay: Inhibition of P-gp-mediated paclitaxel resistance in human LCC6MDR cells assessed as fold decrease in paclitaxel IC50 for cytotoxic activity at 1 uM after 5 days by MTS assay relative to parental cells; format: cell-based
[4] = organism: Homo sapiens; assay: Inhibition of P-gp-mediated paclitaxel resistance in human LCC6MDR cells assessed as fold decrease in paclitaxel IC50 for cytotoxic activity at 0.5 uM after 5 days by MTS assay relative to parental cells; format: cell-based
[5] = system: L929; assay: Cytotoxicity against mouse L929 cells after 72 hrs; format: cell-based; details: L929, 72 h; outline: as §1
[6] = Reversal of P-gp-mediated paclitaxel-resistance in human LCC6MDR cells after 5 days by MTS assay; format: cell-based; details: 120 h
[7] = Therapeutic index, ratio of IC50 for L929 cells to EC50 for reversing paclitaxel resistance in human MDA435/LCC6MDR cells; format: cell-based; details: L929 cells (IC50) and MDA435/LCC6MDR cells (EC50)

Compound | IC50 [1] [µM] | IC50 [2] [µM] | Ratio [3] | Ratio [4] | IC50 [5] [µM] | EC50 [6] [µM] | selectivity ratio [7]
O=c1cc(-c2ccc(OCCOCCN(CCO)CCOCCOc3ccc(-c4cc(=O)c5ccccc5o4)cc3)cc2)oc2ccccc12 | 14.8 | 10.7 | 32.6 | 5 | 6.9 | – | –
Cc1ccc2oc(-c3ccc(OCCOCCNCCOCCOc4ccc(-c5cc(=O)c6cc(C)ccc6o5)cc4)cc3)cc(=O)c2c1 | 7 | 7.5 | 139 | 13.9 | 6 | – | –
CC(C)(C)OC(=O)N(CCOCCOc1ccc(-c2cc(=O)c3cc(F)ccc3o2)cc1)CCOCCOc1ccc(-c2cc(=O)c3cc(F)ccc3o2)cc1 | > 100 | > 100 | 31.9 | 11.3 | > 100 | – | –
O=C1c2ccccc2C(=O)N1CCN(CCOCCOc1ccc(-c2cc(=O)c3ccccc3o2)cc1)CCOCCOc1ccc(-c2cc(=O)c3ccccc3o2)cc1 | 4.9 | 8.6 | 118 | 9.6 | 17 | – | –
O=c1cc(-c2ccc(OCCOCCN(CCOCCOc3ccc(-c4cc(=O)c5ccccc5o4)cc3)Cc3ccc(F)cc3)cc2)oc2ccccc12 | > 83 | > 100 | 109 | 31.2 | 19.7 | 0.255 | 77.3
CC(=O)O[C@H]1C(=O)[C@@]2(C)[C@H]([C@H](OC(=O)c3ccccc3)[C@]3(O)C[C@H](OC(=O)[C@H](O)[C@@H](NC(=O)c4ccccc4)c4ccccc4)C(C)=C1C3(C)C)[C@]1(OC(C)=O)CO[C@@H]1C[C@@H]2O | – | – | 1 | – | – | – | –
CCOC(=O)CCN(CCOCCOc1ccc(-c2cc(=O)c3ccccc3o2)cc1)CCOCCOc1ccc(-c2cc(=O)c3ccccc3o2)cc1 | 17.7 | 13.5 | 43.7 | 5.3 | 18.1 | – | –
O=c1cc(-c2ccc(OCCOCCN(CCOCCOc3ccc(-c4cc(=O)c5ccccc5o4)cc3)Cc3cc(F)c(F)c(F)c3)cc2)oc2ccccc12 | > 100 | > 75 | 80.6 | 3.3 | > 100 | – | –
Cc1ccc(S(=O)(=O)N(CCOCCOc2ccc(-c3cc(=O)c4ccccc4o3)cc2)CCOCCOc2ccc(-c3cc(=O)c4ccccc4o3)cc2)cc1 | > 100 | > 100 | 21.6 | 5.8 | > 100 | – | –
COc1cccc2oc(-c3ccc(OCCOCCN(CCOCCOc4ccc(-c5cc(=O)c6c(OC)cccc6o5)cc4)C(=O)OC(C)(C)C)cc3)cc(=O)c12 | 5.4 | 4.6 | 109 | 14.9 | 5.5 | – | –
O=C(c1ccccc1)N(CCOCCOc1ccc(-c2cc(=O)c3ccccc3o2)cc1)CCOCCOc1ccc(-c2cc(=O)c3ccccc3o2)cc1 | > 100 | > 100 | 42.5 | 7.5 | 95 | – | –
CC(C)(C)OC(=O)N(CCOCCOc1ccc(-c2cc(=O)c3ccccc3o2)cc1)CCOCCOc1ccc(-c2cc(=O)c3ccccc3o2)cc1 | 6.2 | 8 | 69.6 | 11.1 | 11.1 | 0.32 | 34.7
O=c1cc(-c2ccc(OCCOCCOCCOCCOc3ccc(-c4cc(=O)c5ccccc5o4)cc3)cc2)oc2ccccc12 | – | – | 17.2 | 6.2 | – | – | –
COC(=O)c1ccc(CN(CCOCCOc2ccc(-c3cc(=O)c4ccccc4o3)cc2)CCOCCOc2ccc(-c3cc(=O)c4ccccc4o3)cc2)cc1 | 64.8 | 33.3 | 18.9 | 2.1 | 11.4 | – | –
O=c1cc(-c2ccc(OCCOCCN(CCOCCOc3ccc(-c4cc(=O)c5ccccc5o4)cc3)Cc3cccc(F)c3)cc2)oc2ccccc12 | > 100 | > 100 | 118 | 36.5 | > 87 | 0.258 | > 337
O=c1c(OCc2ccccc2)c(-c2ccc(OCCOCCNCCOCCOc3ccc(-c4oc5ccccc5c(=O)c4OCc4ccccc4)cc3)cc2)oc2ccccc12 | 4.4 | 4.3 | 128 | 54.7 | 4.2 | – | –
O=c1cc(-c2ccc(OCCOCCNCCOCCOc3ccc(-c4cc(=O)c5cc(F)ccc5o4)cc3)cc2)oc2ccc(F)cc12 | 3.3 | 5.3 | 109 | 72.9 | 5.7 | – | –
O=c1cc(-c2ccc(OCCOCCN(CCOCCOc3ccc(-c4cc(=O)c5ccccc5o4)cc3)Cc3ccc([N+](=O)[O-])cc3)cc2)oc2ccccc12 | > 90 | 86.8 | 128 | 43.7 | 88 | 0.189 | 466

Compound | IC50 [1] [µM] | IC50 [2] [µM] | Ratio [3] | Ratio [4] | IC50 [5] [µM] | EC50 [6] [µM] | selectivity ratio [7]
O=c1cc(-c2ccc(OCCOCCN(CCOCCOc3ccc(-c4cc(=O)c5ccccc5o4)cc3)Cc3ccc(C(F)(F)F)cc3)cc2)oc2ccccc12 | > 100 | > 100 | 90.1 | 37.3 | 32.7 | 0.15 | 218
O=c1cc(-c2ccc(OCCOCCN(CCOCCOc3ccc(-c4cc(=O)c5ccccc5o4)cc3)Cc3ccccn3)cc2)oc2ccccc12 | 29.7 | 10 | 95.7 | 15.8 | 10 | – | –
O=c1cc(-c2ccc(OCCOCCN(CCOCCOc3ccc(-c4cc(=O)c5ccccc5o4)cc3)Cc3ccc(F)c(F)c3)cc2)oc2ccccc12 | 33.6 | 32.5 | 109 | 49.3 | 42.2 | – | –
COc1cc(-c2cc(=O)c3ccccc3o2)ccc1OCCOCCNCCOCCOc1ccc(-c2cc(=O)c3ccccc3o2)cc1OC | 23.8 | 12.8 | 1.1 | 0.8 | – | – | –
CC(C)(C)CC(=O)N(CCOCCOc1ccc(-c2cc(=O)c3ccccc3o2)cc1)CCOCCOc1ccc(-c2cc(=O)c3ccccc3o2)cc1 | > 100 | > 100 | 72.9 | 18.9 | > 100 | – | –
CC(C)(C)OC(=O)N(CCOCCOc1ccc(-c2oc3ccccc3c(=O)c2OCc2ccccc2)cc1)CCOCCOc1ccc(-c2oc3ccccc3c(=O)c2OCc2ccccc2)cc1 | > 100 | > 100 | 1.2 | 1.1 | – | – | –
CS(=O)(=O)N(CCOCCOc1ccc(-c2cc(=O)c3ccccc3o2)cc1)CCOCCOc1ccc(-c2cc(=O)c3ccccc3o2)cc1 | 42.6 | 27.5 | 20.1 | 12.8 | 13.4 | – | –
C/C=C/C[C@@H](C)C(=O)[C@H]1C(=O)N[C@@H](C(C)C)C(=O)N(C)CC(=O)N(C)[C@@H](CC(C)C)C(=O)N[C@@H](C(C)C)C(=O)N(C)[C@@H](CC(C)C)C(=O)N[C@@H](C)C(=O)N[C@H](C)C(=O)N(C)[C@@H](CC(C)C)C(=O)N(C)[C@@H](CC(C)C)C(=O)N(C)[C@@H](C(C)C)C(=O)N1C [VALSPODAR] | 14.6 | 25.3 | 85.1 | – | > 100 | – | –
O=c1cc(-c2ccc(OCCOCCNCCOCCOc3ccc(-c4cc(=O)c5ccccc5o4)cc3)cc2)oc2ccccc12 | 2.4 | 3.3 | 139 | 72.9 | 5.9 | 0.305 | 19.3
COc1cc(-c2cc(=O)c3ccccc3o2)ccc1OCCOCCN(CCOCCOc1ccc(-c2cc(=O)c3ccccc3o2)cc1OC)C(=O)OC(C)(C)C | 6.9 | 8.3 | 16.8 | 8.7 | 33.3 | – | –
O=c1cc(-c2ccc(OCCOCCN(CCCc3ccccc3)CCOCCOc3ccc(-c4cc(=O)c5ccccc5o4)cc3)cc2)oc2ccccc12 | > 100 | > 100 | 56.7 | 12.5 | 9.5 | 0.25 | 38
O=c1cc(-c2ccc(OCCOCCN(CCOCCOc3ccc(-c4cc(=O)c5ccccc5o4)cc3)Cc3ccccc3F)cc2)oc2ccccc12 | > 100 | > 100 | 102 | 43.7 | > 100 | 0.179 | > 559
O=C(O)CCC(=O)N(CCOCCOc1ccc(-c2cc(=O)c3ccccc3o2)cc1)CCOCCOc1ccc(-c2cc(=O)c3ccccc3o2)cc1 | > 100 | 78.4 | 0.9 | 1.1 | – | – | –
COc1cccc2oc(-c3ccc(OCCOCCNCCOCCOc4ccc(-c5cc(=O)c6c(OC)cccc6o5)cc4)cc3)cc(=O)c12 | 10.2 | 8.8 | 1.2 | 1.2 | – | – | –
CN(C)c1cccc2c(S(=O)(=O)N(CCOCCOc3ccc(-c4cc(=O)c5ccccc5o4)cc3)CCOCCOc3ccc(-c4cc(=O)c5ccccc5o4)cc3)cccc12 | > 100 | > 100 | 1.3 | 1.4 | – | – | –
C[C@H](N)C(=O)N(CCOCCOc1ccc(-c2cc(=O)c3ccccc3o2)cc1)CCOCCOc1ccc(-c2cc(=O)c3ccccc3o2)cc1 | 4.6 | 4.4 | 0.9 | 1 | – | – | –
O=c1cc(-c2ccc(OCCOCCN(CCOCCOc3ccc(-c4cc(=O)c5ccccc5o4)cc3)Cc3ccncc3)cc2)oc2ccccc12 | > 100 | > 100 | 27.8 | 6.9 | 26.4 | – | –
Cc1ccc2oc(-c3ccc(OCCOCCN(CCOCCOc4ccc(-c5cc(=O)c6cc(C)ccc6o5)cc4)C(=O)OC(C)(C)C)cc3)cc(=O)c2c1 | > 100 | > 100 | 139 | 9.6 | > 100 | – | –
